Source: PubChem
Shown are actives, neighbours in structure and some others; about 3.5% of the full set was active somewhere.
RGS4 block – inhibitors of human RGS4; HEK293 M3R/RGS4 inducible, Fluo-4 calcium flux; stronger effect = higher value; triggered by carbachol at its EC20; hit rate 0.45% among 310,000; P49798; B-score at 10 µM;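 active = B-score, a plate-corrected calcium signal, over three deviations above library mean, with baseline fluorescence within five deviations of library mean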;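 also: RGS4 expression induced by doxycycline in cells with stable M3 receptor; B-score is computed from the integrated fluorescence ratio over baseline after carbachol; higher B-score means a larger calcium signal and so more RGS4 inhibition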
Target sequence (P49798 whole entry, looked up): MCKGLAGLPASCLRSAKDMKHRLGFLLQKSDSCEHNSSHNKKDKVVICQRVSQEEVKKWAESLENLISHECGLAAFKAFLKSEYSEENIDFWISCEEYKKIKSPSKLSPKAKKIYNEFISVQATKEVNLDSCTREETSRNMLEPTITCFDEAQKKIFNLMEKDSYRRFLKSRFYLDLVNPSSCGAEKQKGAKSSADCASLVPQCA
MrgX1 antagonist – human MrgX1 receptor antagonism, primary screen | Q96LB2 | MRGX1-HEK293 calcium flux, Fluo-4, BAM8-22 antagonism; stronger effect = lower value | B-score at 10 µM | hit rate 1.3% among 310,000 | AID 588676;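 active = calcium-response B-score plate-corrected more than 3 library SD below zero, starting fluorescence within 5 deviations, no agonist response on first addition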;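 also: peak minus trough fluorescence over baseline after final BAM8-22 challenge near maximal dose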
Target sequence (Q96LB2 whole entry, looked up): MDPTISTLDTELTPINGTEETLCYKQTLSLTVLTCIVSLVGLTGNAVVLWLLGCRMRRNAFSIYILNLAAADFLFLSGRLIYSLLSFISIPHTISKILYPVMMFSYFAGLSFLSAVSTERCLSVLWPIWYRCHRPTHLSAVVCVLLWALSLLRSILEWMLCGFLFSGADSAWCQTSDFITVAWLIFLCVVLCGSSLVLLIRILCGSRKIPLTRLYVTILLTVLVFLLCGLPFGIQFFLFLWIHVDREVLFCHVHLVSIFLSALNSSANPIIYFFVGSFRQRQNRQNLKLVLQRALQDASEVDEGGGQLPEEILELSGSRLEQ
MrgX1 allo act – allosterically activates human MrgX1 receptor signaling; hit rate 0.63% among 310,000; MrgX1-HEK293, Fluo-4 calcium flux, FDSS; stronger effect = higher value; B-score at 10 µM; AID 588675; Q96LB2;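 active = plate-corrected calcium response at least 3 library SD above typical, normal starting fluorescence, not activating the receptor alone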;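 also: compound read alongside a low EC10 to EC30 dose of BAM8-22 agonist; peak minus trough fluorescence over baseline measured at the second addition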
RGS4 pot – potentiators or activators of RGS4; B-score at 10 µM; hit rate 0.92% among 310,000; HEK293 M3R/inducible RGS4, carbachol calcium flux Fluo4; stronger effect = lower value;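 active = B-score of the integrated calcium signal more than 4 SD below the library mean, with starting fluorescence not abnormally high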;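 also: negative B-score means reduced calcium response which marks RGS4 activation or potentiation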
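Assay system: Inducible-RGS4 HEK293 cells carrying M3 receptor | Schedule: Compound preincubation 20 min at room temperature before agonist | Signal: Kinetic calcium fluorescence imaging with Fluo4-AM dye, 2 µM | Read-out basis: B score from integrated fluorescence ratio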
MrgX1 agonist – agonists of human MrgX1 receptor; B-score at 10 µM; hit rate 0.44% among 310,000; MrgX1-HEK293 cells, Fluo-4 calcium fluorescence, agonist mode; stronger effect = higher value;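 active = calcium response B-score plate-corrected fluorescence ratio at least 3 library SD, with starting fluorescence B-score inside 5 SD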
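Assay system: MrgX1-expressing HEK293 cells / Amount: fifteen thousand cells per well / Doses: test compound in the initial addition of three / Timing: cells plated overnight, dye loaded 0.5 h 37 °C, 0.5 h room temperature / Technique: kinetic calcium dye fluorescence, Fluo-4 NW / Control set: positive and negative controls per plate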
The depositor's hits bear a star.

OCCCCNCc1ccc(OCc2ccc(Cl)cc2)cc1 was read as RGS4 block inactive, MrgX1 antagonist inactive, MrgX1 allo act inactive, RGS4 pot -7.27* and MrgX1 agonist inactive.
`CCNC(=S)NNc1nnc(-c2ccccc2)c(-c2ccccc2)n1` gave RGS4 block inactive, MrgX1 antagonist inactive, MrgX1 allo act inactive, RGS4 pot inactive and MrgX1 agonist inactive.
For CC1CCN(CCCCOc2cccc(Br)c2)CC1 the results were RGS4 block inactive, MrgX1 antagonist inactive, MrgX1 allo act inactive, RGS4 pot -7.02* and MrgX1 agonist inactive.
Screening Cc1cc(C)c2sc(N(CCCN(C)C)C(=O)c3ccc(S(=O)(=O)N(C)C4CCCCC4)cc3)nc2c1 returned RGS4 block inactive, MrgX1 antagonist inactive, MrgX1 allo act inactive, RGS4 pot -7.96* and MrgX1 agonist inactive.
CSc1cccc(CN2CCCC(C(=O)Nc3cccc(-n4cccn4)c3)C2)c1 (configuration not stated) was read as RGS4 block inactive, MrgX1 antagonist inactive, MrgX1 allo act inactive, RGS4 pot -7.31* and MrgX1 agonist inactive.
Cc1nn(CC(C)C)c(Cl)c1C(=O)N(c1ccc(Cl)cc1F)S(C)(=O)=O was read as RGS4 block inactive, MrgX1 antagonist inactive, MrgX1 allo act inactive, RGS4 pot inactive and MrgX1 agonist inactive.
For CC(=O)NC(=S)Nc1ccc([N+](=O)[O-])cc1C the results were RGS4 block inactive, MrgX1 antagonist -8.04*, MrgX1 allo act inactive, RGS4 pot inactive and MrgX1 agonist inactive.
For O=C(Nn1cnc2ccccc2c1=O)C1CCCCC1 the results were RGS4 block inactive, MrgX1 antagonist -7.53*, MrgX1 allo act inactive, RGS4 pot inactive and MrgX1 agonist inactive.
For CCN(CC)CCNC(=O)c1[nH]c2ccc(OCc3ccccc3)cc2c1C the results were RGS4 block inactive, MrgX1 antagonist inactive, MrgX1 allo act inactive, RGS4 pot inactive and MrgX1 agonist inactive.
Cc1ccc(C)c(COc2coc(CN3CCN(C(=O)c4ccco4)CC3)cc2=O)c1 was read as RGS4 block inactive, MrgX1 antagonist inactive, MrgX1 allo act inactive, RGS4 pot inactive and MrgX1 agonist inactive.
Screening Cc1cccc(NC2=C(NCCO)C(=O)c3ccccc3C2=O)c1 returned RGS4 block inactive, MrgX1 antagonist -5.5*, MrgX1 allo act inactive, RGS4 pot inactive and MrgX1 agonist inactive.
`CCCSc1nsc(NC(=O)CCC)n1` gave RGS4 block inactive, MrgX1 antagonist inactive, MrgX1 allo act inactive, RGS4 pot inactive and MrgX1 agonist inactive.
For CCC(=O)N1CCN(c2ccc(NC(=O)c3cc4ccccc4o3)cc2Cl)CC1 the results were RGS4 block inactive, MrgX1 antagonist inactive, MrgX1 allo act inactive, RGS4 pot -7.48* and MrgX1 agonist inactive.
COc1ccc(OCC(=O)NNC(=S)NC(=O)C2CCCCC2)cc1 was read as RGS4 block inactive, MrgX1 antagonist inactive, MrgX1 allo act inactive, RGS4 pot inactive and MrgX1 agonist 50*.
COc1ccc2c(c1)c(=O)c(C(=O)c1ccc(C)cc1)cn2CC(=O)Nc1ccc(F)cc1 was read as RGS4 block inactive, MrgX1 antagonist inactive, MrgX1 allo act inactive, RGS4 pot inactive and MrgX1 agonist inactive.
CCCn1c(C(C)Nc2nc(-c3cc(Cl)c(N)c(Cl)c3)cs2)nc2cc(Cl)c(N3CCCCC3)cc21 (configuration not stated) was read as RGS4 block inactive, MrgX1 antagonist inactive, MrgX1 allo act inactive, RGS4 pot inactive and MrgX1 agonist inactive.
CCN1c2ccccc2NC2C1C(C(C)=O)C(=O)N2c1ccc(Cl)cc1 (configuration not stated) was read as RGS4 block inactive, MrgX1 antagonist -5.06*, MrgX1 allo act inactive, RGS4 pot inactive and MrgX1 agonist inactive.
Screening COc1cc([N+](=O)[O-])ccc1NC(=O)COC(=O)C=C(C)C returned RGS4 block inactive, MrgX1 antagonist inactive, MrgX1 allo act inactive, RGS4 pot inactive and MrgX1 agonist inactive.
For N/C(=N\OC(=O)COc1ccc(Br)cc1)c1ccncc1 the results were RGS4 block inactive, MrgX1 antagonist -5.98*, MrgX1 allo act inactive, RGS4 pot inactive and MrgX1 agonist inactive.
`Cc1nonc1NC(=O)CSc1nc(C23CC4CC(CC(C4)C2)C3)nc2ccccc12` gave RGS4 block inactive, MrgX1 antagonist inactive, MrgX1 allo act inactive, RGS4 pot inactive and MrgX1 agonist inactive.
For Cc1ccc(C(C)NC(=O)c2cc3cc(Br)ccc3oc2=N)cc1 (configuration not stated) the results were RGS4 block inactive, MrgX1 antagonist inactive, MrgX1 allo act inactive, RGS4 pot -9.15* and MrgX1 agonist inactive.
`Cc1ccc(N2C(=O)C(O)(C(F)(F)F)C3=C2CC(C)(C)CC3=O)cc1C` (configuration not stated) gave RGS4 block inactive, MrgX1 antagonist inactive, MrgX1 allo act inactive, RGS4 pot inactive and MrgX1 agonist inactive.
`COC(=O)c1ccc(N2CCN(C)CC2)c(NC(=O)c2ccc(Br)o2)c1` gave RGS4 block inactive, MrgX1 antagonist inactive, MrgX1 allo act inactive, RGS4 pot inactive and MrgX1 agonist inactive.
`CSc1cccc(NC(=S)N2CCCN(Cc3ccccc3F)C2)c1` gave RGS4 block inactive, MrgX1 antagonist inactive, MrgX1 allo act inactive, RGS4 pot inactive and MrgX1 agonist inactive.
`O=C(CCC(=O)N1CCN(c2ccc(O)cc2)CC1)c1ccc(Br)cc1` gave RGS4 block inactive, MrgX1 antagonist inactive, MrgX1 allo act inactive, RGS4 pot inactive and MrgX1 agonist inactive.
For CCOc1cc(/C=C2\N=C(SC(C)C(N)=O)N(c3ccc(OC(F)F)cc3)C2=O)ccc1O (configuration not stated) the results were RGS4 block inactive, MrgX1 antagonist inactive, MrgX1 allo act 11.4*, RGS4 pot inactive and MrgX1 agonist inactive.
CSCCC(NC(=O)c1ccco1)C(=O)OCc1cc([N+](=O)[O-])cc2c1OCOC2 (configuration not stated) was read as RGS4 block inactive, MrgX1 antagonist inactive, MrgX1 allo act inactive, RGS4 pot inactive and MrgX1 agonist 28.4*.
For CCN1C(=O)[C@H]2[C@@H](c3ccc(-c4ccc(F)cc4)c(OC)c3)N[C@@](CC(C)C)(C(=O)OC)[C@H]2C1=O the results were RGS4 block inactive, MrgX1 antagonist inactive, MrgX1 allo act inactive, RGS4 pot inactive and MrgX1 agonist inactive.
`CCCOC(=O)/C(C(N)=NCc1ccccc1)=C(\O)OCCC` gave RGS4 block inactive, MrgX1 antagonist inactive, MrgX1 allo act inactive, RGS4 pot inactive and MrgX1 agonist 28.3*.
